Results published in ChEMBL document CHEMBL1141933 (J Med Chem, 2005).

Experiments:
[1] = tested on: Plasmodium falciparum; assay: Effective dose against chloroquine-resistant, pyrimethamine-resistant, mefloquine-sensitive Plasmodium falciparum W2; type: functional; conditions: read-out: ED50 (the source's name)
Procedure, shortened: (§1)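 Asynchronous blood-stage culture (0.5% parasitemia, 0.5% hematocrit) in RPMI-1640 with 20% heat-inactivated human A+ plasma, human A+ erythrocytes. Compound added from DMSO, 48 h at 37 C under 5% CO2/5% O2/90% N2. [8-3H]hypoxanthine then added for a further 24 h and uptake counted. Uninfected-RBC background subtracted; DMSO vehicle = 100% growth. ED50 by linear regression, mean of at least two runs.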

[2] = target: T1, Protein farnesyltransferase (PFT) (Plasmodium falciparum, UniProt Q5EI73+Q5EI74); assay: Inhibition of biotinylated lamin B peptide farnesylation by Plasmodium falciparum farnesyltransferase; type: protein-complex assay
T1 sequence (Q5EI73 whole entry): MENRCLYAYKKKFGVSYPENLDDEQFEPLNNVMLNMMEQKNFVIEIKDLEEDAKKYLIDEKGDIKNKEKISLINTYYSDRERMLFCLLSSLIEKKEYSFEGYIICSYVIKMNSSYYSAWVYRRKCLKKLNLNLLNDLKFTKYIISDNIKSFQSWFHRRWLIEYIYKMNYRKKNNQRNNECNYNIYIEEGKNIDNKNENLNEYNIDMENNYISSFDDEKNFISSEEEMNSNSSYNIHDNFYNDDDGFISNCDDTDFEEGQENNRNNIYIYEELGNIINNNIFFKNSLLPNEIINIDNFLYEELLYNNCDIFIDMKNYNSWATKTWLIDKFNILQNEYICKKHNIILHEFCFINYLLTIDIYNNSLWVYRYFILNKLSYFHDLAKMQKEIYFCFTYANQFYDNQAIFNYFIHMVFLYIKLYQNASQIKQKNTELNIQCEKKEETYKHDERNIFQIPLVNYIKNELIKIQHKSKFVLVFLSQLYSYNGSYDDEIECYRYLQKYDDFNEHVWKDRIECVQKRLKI
T1 sequence (Q5EI74 whole entry): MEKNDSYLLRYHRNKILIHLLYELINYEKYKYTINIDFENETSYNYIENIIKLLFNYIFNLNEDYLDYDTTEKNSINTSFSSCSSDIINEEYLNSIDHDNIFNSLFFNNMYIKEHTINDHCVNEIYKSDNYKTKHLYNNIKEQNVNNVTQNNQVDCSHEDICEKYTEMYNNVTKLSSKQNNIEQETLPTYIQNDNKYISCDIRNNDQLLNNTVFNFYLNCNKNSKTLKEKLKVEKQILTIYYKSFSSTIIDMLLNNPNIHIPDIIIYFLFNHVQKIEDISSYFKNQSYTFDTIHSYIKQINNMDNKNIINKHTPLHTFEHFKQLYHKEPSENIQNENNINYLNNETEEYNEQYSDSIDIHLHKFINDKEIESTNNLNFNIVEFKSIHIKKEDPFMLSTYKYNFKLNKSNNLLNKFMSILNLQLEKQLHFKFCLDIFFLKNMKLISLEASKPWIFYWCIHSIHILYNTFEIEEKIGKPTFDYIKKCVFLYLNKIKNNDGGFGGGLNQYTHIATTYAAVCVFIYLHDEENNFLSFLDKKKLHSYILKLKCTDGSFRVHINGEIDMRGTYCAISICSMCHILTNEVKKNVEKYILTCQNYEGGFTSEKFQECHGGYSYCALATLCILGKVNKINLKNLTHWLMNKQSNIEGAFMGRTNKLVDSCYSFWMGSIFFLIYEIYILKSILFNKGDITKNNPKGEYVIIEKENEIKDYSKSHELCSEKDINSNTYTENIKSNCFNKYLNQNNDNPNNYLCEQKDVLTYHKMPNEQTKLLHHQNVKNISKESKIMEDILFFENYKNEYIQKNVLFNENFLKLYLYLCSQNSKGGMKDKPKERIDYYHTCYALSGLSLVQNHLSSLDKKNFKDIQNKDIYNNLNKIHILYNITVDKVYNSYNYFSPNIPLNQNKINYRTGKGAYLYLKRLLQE

[3] = target: Protein farnesyltransferase (Rattus norvegicus, UniProt Q02293+Q04631); assay: Inhibition of biotinylated lamin B peptide farnesylation by rat farnesyltransferase; type: protein-complex assay
[4] = tested on: Plasmodium falciparum; assay: Effective dose against chloroquine-resistant, pyrimethamine-resistant, mefloquine-resistant Plasmodium falciparum Dd2; type: functional; conditions: read-out: ED50 (the source's name); procedure, shortened: as §1
[5] = tested on: Plasmodium falciparum; assay: Effective dose against chloroquine-sensitive, pyrimethamine-sensitive, mefloquine-sensitive Plasmodium falciparum 3D7; type: functional; conditions: read-out: ED50 (the source's name)
Procedure, shortened: (§2)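 Asynchronous culture in human A+ erythrocytes at 0.5% parasitemia and 0.5% hematocrit, in RPMI-1640 with 20% heat-inactivated human A+ plasma. Compound added in DMSO; 48 h at 37 C under 5% CO2/5% O2/90% N2. [8-3H]hypoxanthine added for a further 24 h, then incorporation counted. Uninfected-RBC background subtracted; DMSO = 100% growth. ED50 by linear regression; ≥2 tests, mean.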

[6] = tested on: Plasmodium falciparum; assay: Effective dose against chloroquine-sensitive, pyrimethamine-sensitive, mefloquine-sensitive Plasmodium falciparum HB3; type: functional; conditions: read-out: ED50 (the source's name); procedure, shortened: as §2
[7] = tested on: Plasmodium falciparum; assay: Effective dose against chloroquine-resistant, pyrimethamine-resistant, mefloquine-sensitive Plasmodium falciparum K1; type: functional; conditions: read-out: ED50 (the source's name); procedure, shortened: as §1
[8] = tested on: Plasmodium falciparum; assay: Effective dose against Plasmodium falciparum 3D7; type: functional; conditions: read-out: ED50 (the source's name); procedure, shortened: as §2
[9] = tested on: Plasmodium falciparum; assay: Effective dose against Plasmodium falciparum; type: functional; conditions: read-out: ED50 (the source's name)

| Structure (SMILES) | IC50 [2] [nM] | IC50 [3] [nM] | EC50 [8] [nM] | EC50 [9] [nM] | EC50 [1] [nM] | EC50 [4] [nM] | EC50 [5] [nM] | EC50 [6] [nM] | EC50 [7] [nM] |
| --- | --- | --- | --- | --- | --- | --- | --- | --- | --- |
| C=C(C)CN(C1Cc2cc(C#N)ccc2N(Cc2cncn2C)C1)S(=O)(=O)c1cn(C)cn1 (configuration not stated) | 0.6 | 0.7 |  |  | 21 | 10 | 7 | 12 | 15 |
| Cn1cnc(S(=O)(=O)N(Cc2ccccc2)C2Cc3cc(C#N)ccc3N(Cc3cncn3C)C2)c1 (configuration not stated) | 0.6 | 1.2 |  |  | 14 | 8 | 5 | 10 | 9 |
| Cn1cnc(S(=O)(=O)N(CC(=O)OC(C)(C)C)C2Cc3cc(C#N)ccc3N(Cc3cncn3C)C2)c1 (configuration not stated) | 0.9 | 1.2 |  |  |  | 6 | 5 | 7 | 20 |
| Cn1cncc1CN1CC(N(CC(=O)NC(C)(C)C)S(=O)(=O)c2nccn2C)Cc2cc(C#N)ccc21 (configuration not stated) | 8 | 5 | > 5000 |  |  |  |  |  |  |
| C=C(Br)CN(C1Cc2cc(C#N)ccc2N(Cc2cncn2C)C1)S(=O)(=O)c1cn(C)cn1 (configuration not stated) | 0.4 | 0.8 |  |  | 14 | 10 | 6 | 10 | 10 |
| Cn1cnc(S(=O)(=O)N(CC(=O)NC(C)(C)C)C2Cc3cc(C#N)ccc3N(Cc3cncn3C)C2)c1 (configuration not stated) | 1.2 | 1.5 |  |  | 8 | 4 | 5 | 7 | 7 |
| Cn1cncc1CN1CC(N(CC(=O)NC(C)(C)C)S(=O)(=O)c2cccnc2)Cc2cc(C#N)ccc21 (configuration not stated) | 25 | 6 | 2700 |  |  |  |  |  |  |
| Cn1cncc1CN1CC(N(Cc2cc3nsnc3cc2Cl)S(=O)(=O)c2ccccn2)Cc2cc(C#N)ccc21 (configuration not stated) | 55 | 10 | 3000 |  |  |  |  |  |  |
| Cn1cnc(S(=O)(=O)N(CC2CCN(C(=O)OC(C)(C)C)CC2)C2Cc3cc(C#N)ccc3N(Cc3cncn3C)C2)c1 (configuration not stated) | 1.1 | 3.2 | 100 |  |  |  |  |  |  |
| Cn1cncc1CN1CC(N(CC(=O)NC(C)(C)C)S(=O)(=O)c2ccncc2)Cc2cc(C#N)ccc21 (configuration not stated) | 1000 | 160 | > 5000 |  |  |  |  |  |  |
| CCN(CC)CCCC(C)Nc1ccnc2cc(Cl)ccc12 (configuration not stated) [CHLOROQUINE] |  |  |  |  | 125 | 78 | 8 | 5 | 200 |
| NC(=O)N1CCC(CC(=O)N2CCC([C@H]3c4ncc(Br)cc4CCc4cc(Cl)cc(Br)c43)CC2)CC1 [LONAFARNIB] | > 250 |  |  | 3000 |  |  |  |  |  |
| O[C@H](c1cc(C(F)(F)F)nc2c(C(F)(F)F)cccc12)[C@@H]1CCCCN1 [MEFLOQUINE] |  |  |  |  | 9 | 100 | 24 | 29 | 10 |
| CCc1nc(N)nc(N)c1-c1ccc(Cl)cc1 [PYRIMETHAMINE] |  |  |  |  |  | 16000 | 39 | 2 | 25000 |
| Cn1cncc1[C@@](N)(c1ccc(Cl)cc1)c1ccc2c(c1)c(-c1cccc(Cl)c1)cc(=O)n2C [TIPIFARNIB] | 7 |  |  | 3000 |  |  |  |  |  |

The next lines start with results.

| IC50 [2] [nM] | IC50 [3] [nM] | EC50 [8] [nM] | EC50 [9] [nM] | Structure (SMILES) | EC50 [1] [nM] | EC50 [4] [nM] | EC50 [5] [nM] | EC50 [6] [nM] | EC50 [7] [nM] |
| --- | --- | --- | --- | --- | --- | --- | --- | --- | --- |
| 1.5 | 3.4 | 55 |  | Cc1ccccc1CN(C1Cc2cc(C#N)ccc2N(Cc2cncn2C)C1)S(=O)(=O)c1cn(C)cn1 (configuration not stated) |  |  |  |  |  |
| 2.8 | 3.8 | 51 |  | Cn1cncc1CN1CC(N(Cc2ccccn2)S(=O)(=O)c2ccccn2)Cc2cc(C#N)ccc21 (configuration not stated) |  |  |  |  |  |
| 28 | 1000 | 3000 |  | Cn1cnc(S(=O)(=O)N(Cc2ccc3ccccc3c2Br)C2Cc3cc(C#N)ccc3N(Cc3cncn3C)C2)c1 (configuration not stated) |  |  |  |  |  |
| 42 | 7.6 | > 5000 |  | Cn1cncc1CN1CC(N(CC(=O)NC(C)(C)C)S(=O)(=O)Cc2ccc(F)cc2)Cc2cc(C#N)ccc21 (configuration not stated) |  |  |  |  |  |
| 9 |  |  | > 5000 | Cn1cncc1C(O)(CN1CCC(C#N)=C(c2cccc3ccccc23)C1)c1ccc(C#N)cc1 (configuration not stated) |  |  |  |  |  |
|  |  |  | > 5000 | N#Cc1ccc(Cn2cncc2CN[C@H]2CCN(Cc3cccc(Cl)c3)C2=O)cc1 |  |  |  |  |  |
| 1000 |  |  | 150 | CSCC[C@H](NC(=O)c1ccc(CNCc2cnc[nH]2)cc1-c1ccccc1C)C(=O)OCc1ccccc1 |  |  |  |  |  |
| 5 |  |  | > 5000 | CCSC[C@H](CC1CCCCC1)NCc1ccc(C(=O)N[C@@H](CCSC)C(=O)O)c(-c2ccccc2C)c1 |  |  |  |  |  |
| 0.8 | 3 | 113 |  | Cc1onc(-c2ccccc2)c1CN(C1Cc2cc(C#N)ccc2N(Cc2cncn2C)C1)S(=O)(=O)c1ccccn1 (configuration not stated) |  |  |  |  |  |
| 165 | 440 | 2750 |  | Cn1cncc1CN1CC(N(Cc2ccc3ccccc3c2Br)S(=O)(=O)c2ccccn2)Cc2cc(C#N)ccc21 (configuration not stated) |  |  |  |  |  |
| 1.4 | 1.8 | 85 |  | Cn1cncc1CN1CC(N(CC(=O)NC(C)(C)C)S(=O)(=O)c2ccccn2)Cc2cc(C#N)ccc21 (configuration not stated) |  |  |  |  |  |
| 15 |  |  | > 20000 | CSCC[C@H](NC(=O)c1ccc(CNCc2c[nH]cn2)cc1-c1ccccc1C)C(=O)O |  |  |  |  |  |
